Assay results from different studies.
Protocols differ between the studies behind these lines. pEC50, pIC50: −log10 of the molar value.
Organism: Leishmania infantum
Observed: parasite growth

Compound | technique | cells | time | setting | quantity | value
CCCCCCCCCCCCCCCCOP(=O)([O-])OCC[N+](C)(C)C | imaging | mouse Macrophage | 5 days | intracellular, amastigote | pEC50 | 5.08
O=C(N[C@@H](Cc1ccccc1)C(=O)c1nc2ccccc2s1)[C@H](Cc1ccccc1)NC(=O)N1CCOCC1 |  |  |  | intracellular, amastigote | pIC50 | 4.90
Cc1ccc(-c2c(-c3ccccn3)nc3n2CCC3)cc1 |  |  | 5 days | intracellular, amastigote | pEC50 | 6.30
O=C(N[C@@H](CCc1ccccc1)C(=O)c1cc(-c2ccccc2)on1)[C@H](Cc1ccccc1)NC(=O)N1CCOCC1 (single isomer, unassigned) |  |  |  | intracellular, amastigote | pIC50 | < 4.19
c1ccc(-c2nc3n(c2-c2ccc4cccnc4c2)CCC3)nc1 |  |  | 5 days | intracellular, amastigote | pEC50 | 5.40
O=C(N[C@@H](Cc1ccccc1)C(=O)c1nccs1)[C@H](Cc1ccccc1)NC(=O)N1CCOCC1 |  |  |  | intracellular, amastigote | pIC50 | < 4.19
CCCCCCCCCCCCCCCCOP(=O)([O-])OCC[N+](C)(C)C | imaging |  |  | intracellular, amastigote | pIC50 | 5.28
Fc1ccc(Nc2c(-c3cccnn3)nc3ccccn23)cc1 |  |  |  | intracellular, amastigote | pIC50 | 4.46
CCCCCCCCCCCCCCCCC#CC(=O)O |  |  | 52 h | promastigote | pIC50 | 4.30
